The source made the active and inactive calls. No cut-off for these calls is given here. Bounds are passed on as bounds.

A short description of data set [1]: Drug metabolism in human liver microsomes at 10 uM incubated for 60 mins in presence of NADPH by HPLC analysis. As to conditions: 1 h. The format is ADME, Microsome. In outline: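 Compound (10 µM) was incubated 0 or 60 min at 37 °C with pooled HLMs (1 mg/mL), with or without 1 mM NADPH, or in buffer only (0.1 M KH2PO4 pH 7.4). Reactions were stopped with ice-cold acetonitrile. Remaining parent was measured by HPLC-fluorescence relative to 0 min; mean ± SD, n = 3.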
A general note: Microsomes from liver hold many membrane-bound enzymes, among them those of drug oxidation.

Data set [2] in a line: Metabolic stability in NADPH-supplemented human liver microsomes assessed as parent compound remaining at 37 degC incubated for 30 mins. It counts as ADME, Microsome. Conditions: read-out: Stability. Put shortly: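 Compound (10 µM) was incubated at 37 °C with 0.5 mg/mL pooled HLMs and 1 mM NADPH in 0.1 M KH2PO4 pH 7.4, sampled at 0, 2, 5, 15 and 30 min. Controls without NADPH, or buffer only, ran 0 and 30 min. Parent was quantified by HPLC-fluorescence as % of the 0 min level, n = 3. t1/2 = 0.693/k, with k from regression of ln % remaining versus time.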

Data set [3] is described as follows: Metabolic stability in human liver microsomes assessed as retention time of 7-phenyl-3H-pyrrolo[3,2-f]quinolin-9(6H)-one metabolite at 10 uM incubated for 60 mins in presence of NADPH by HPLC analysis. As to conditions: 1 h. The format is ADME, Microsome. Put shortly:
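Compound (10 µM) was incubated with pooled mixed-gender HLMs (0.5 mg protein/mL), 1 mM NADPH and 0.1 M KH2PO4 pH 7.4 for 60 min at 37 °C, aerobic. The reaction was started with microsomes and stopped with ice-cold acetonitrile; controls lacked NADPH. The supernatant went to C8 HPLC with fluorescence detection (ex 344, em 493 nm). Collected peaks were analyzed by ESI+ mass spectrometry.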

For data set [4], the system named is HeLa. Description: Induction of apoptosis in human HeLa cells assessed as decrease in Mcl1 protein expression at 50 to 100 nM incubated upto 48 hrs by western blot analysis. The format is functional, cell-based. As to conditions: 10 to 100 nM, in the assay text read “10 to 100 nM” for “50 to 100 nM”. Put shortly: (§1)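 HeLa cells were exposed for set times, including 24 and 48 h, then washed in cold PBS and lysed on ice for 30 min. Lysates were cleared at 15000 × g at 4 °C. 10 µg protein was run by SDS-PAGE and transferred to PVDF. Blots were probed 2 h at room temperature with primary antibodies, then peroxidase secondary antibodies, and detected by ECL. Membranes were reprobed for actin as loading control.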
(A western blot detects proteins with antibodies after separation by electrophoresis.)

Data set [5] concerns A2058. The data set can be described thus: Induction of cell cycle arrest in human A2058 cells assessed as reduction in cell population at G1 phase at 50 to 100 nM incubated for 24 hrs by PI staining based flow cytometric analysis. It counts as functional. Put shortly:
(§2)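 A375 and A2058 melanoma cells were treated 24 h. Cells were fixed in ice-cold 70% ethanol, then given lysis buffer with RNase A and 0.1% Triton X-100 and stained with PI. Phase distribution came from flow cytometric DNA histograms. Mean ± SEM of two independent experiments.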
(Flow cytometry measures light scatter and fluorescence of single cells or particles in a stream.)

Data set [6] deals with HeLa. The data set can be described thus: Induction of apoptosis in human HeLa cells at 50 nM incubated for 24 to 48 hrs by annexin-V FITC and PI staining based flow cytometric analysis. The format is functional, cell-based. Put shortly:
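HeLa cells were treated 24 or 48 h, then harvested and double-stained with annexin-V-FITC and PI for flow cytometry. Populations were separated as live, early apoptotic, late apoptotic and necrotic. Mean ± SEM of three independent experiments.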

For data set [7], the system named is HeLa. Description: Cell cycle arrest in human HeLa cells assessed as proportion of mitotic cells at 50 nM incubated for 24 hrs by PI staining based flow cytometric assay (reference value: 1.5%). The format is functional.
The subject of data set [8] is B16-BL6. Description: Growth inhibition of mouse B16-BL6 cells incubated for 72 hrs by MTT assay. It counts as functional. As to conditions: B16-BL6, 72 h.
Data set [9] concerns HeLa. The data set can be described thus: Induction of apoptosis in human HeLa cells assessed as increase in H2AX expression at 50 to 100 nM incubated upto 48 hrs by western blot analysis. It counts as functional, cell-based. Put shortly:
as §1

Data set [10] has as its system A-375. The data set can be described thus: Induction of cell cycle arrest in human A375 cells assessed as reduction in cell population at S phase at 50 to 100 nM incubated for 24 hrs by PI staining based flow cytometric analysis. It counts as functional. In outline: as §2
Data set [11] is described as follows: Toxicity in C57BL/6 mouse allografted with mouse B16-BL6 cells assessed as change in body weight at 3 to 7.5 mg/kg, ip administrated every other day. It counts as organism-based. As to conditions: in vivo. Put shortly:
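Male six-week-old C57BL/6 mice were given BL6-B16 murine melanoma cells subcutaneously in the dorsolateral flank in PBS. Once tumours reached about 100 mm³, mice were randomised and dosed intraperitoneally every other day with 3.0 or 7.5 mg/kg in DMSO, or vehicle alone. Body weight change was followed; 5 animals per group, mean ± SEM.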

Data set [12] has as its system A-375. Description: Induction of cell cycle arrest in human A375 cells assessed as reduction in cell population at G1 phase at 50 to 100 nM incubated for 24 hrs by PI staining based flow cytometric analysis. It counts as functional. Put shortly: as §2
Data set [13] has as its system HeLa. Description: Induction of ROS generation in human HeLa cells at 100 nM incubated for 12 to 24 hrs by H2DCFDA staining based flow cytometric analysis. The format is functional, cell-based. In outline:
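HeLa cells were treated 6, 12, 24 and 48 h, then stained with H2-DCFDA. ROS fluorescence was read by flow cytometry. Mean ± SEM of three independent experiments.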

Data set [14] has as its system HeLa. The data set can be described thus: Cell cycle arrest in human HeLa cells assessed as decrease in phosphorylated form of cdc2 kinase at 50 to 100 nM incubated for 48 hrs by western blot analysis. The format is functional, cell-based. Put shortly:
as §1

`CCn1ccc2c3c(=O)cc(-c4ccccc4)[nH]c3ccc21`: the Drug metabolism result in data set [1] was “Metabolite_Detected”. Moreover, in data set [2], the remaining at 0.5 h was less than 70%. Moreover, the Retention_time in data set [3] is 11.2 min.
For the molecule `CCn1ccc2c3c(=O)cc(-c4ccccc4F)[nH]c3ccc21`, the outcome in data set [4], in data set [5], in data set [6], in data set [9], in data set [10] and in data set [12] was Active. In addition, the result in data set [13] was Active. For the same molecule, the Activity in data set [7] is given as 10%; in [11], “Non-Toxic”. Growth in data set [8] was halved (GI50) at 10 nM. Besides, the inhibition result in [14] was “Active”.

The values are drawn from ChEMBL document CHEMBL4334446, “Evaluating the effects of fluorine on biological properties and metabolic stability of some antitubulin 3-substituted 7-phenyl-pyrroloquinolinones” (Eur J Med Chem, 2019).
